Results published in ChEMBL document CHEMBL1123950, “N-(Retinoyl)amino acids. Synthesis and chemopreventive activity in vitro” (1988).

Assays:
[1] = test system: Cricetinae gen. sp.; assay: Cultures with severe degree of squamous metaplasia at a conc of 10e-9 M; assay type: functional, Cricetulus griseus
In short: (§1)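 Tracheas from 29-31-day-old hamsters fed a vitamin A free diet; cultured in serum-free CMRL 1066 (insulin 1.0 μg/mL, hydrocortisone hemisuccinate 0.1 μg/mL, glutamine 2 mM, Garamycin 50 μg/mL), 50% O2/45% N2/5% CO2, rocked, 36 °C. Retinoid-free 3 days, then retinoid in DMSO (final 0.1%) for 7 days; medium and gas changed three times. Formalin-fixed day 10; squamous metaplasia graded: mild 2-10%, marked 10-40%, severe >40%.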

[2] = test system: Cricetinae gen. sp.; assay: Cultures with mild degree of squamous metaplasia at a conc of 10e-11 M; assay type: functional, Cricetulus griseus; in short: as §1
[3] = test system: Cricetinae gen. sp.; assay: Cultures with no evidence of squamous metaplasia at a conc of 10e-10 M; assay type: functional, Cricetulus griseus; in short: as §1
[4] = test system: Cricetinae gen. sp.; assay: Cultures with minimal degree of squamous metaplasia at a conc of 10e-8 M; assay type: functional, Cricetulus griseus; in short: as §1
[5] = test system: Cricetinae gen. sp.; assay: Cultures with marked degree of squamous metaplasia at a conc of 10e-9 M; assay type: functional, Cricetulus griseus; in short: as §1
[6] = test system: Cricetinae gen. sp.; assay: Cultures with minimal degree of squamous metaplasia at a conc of 10e-10 M; assay type: functional, Cricetulus griseus; in short: as §1
[7] = test system: Cricetinae gen. sp.; assay: Reversal of keratinization in vitamin A deficient hamster trachea culture at a conc of 10e-8 M; assay type: functional, Cricetulus griseus; conditions: read-out: ED50 (the source's name)
In short: (§2)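 Tracheas from 29-31-day-old hamsters kept on a vitamin A free diet, cultured in serum-free CMRL 1066 (insulin 1.0 μg/mL, hydrocortisone hemisuccinate 0.1 μg/mL, glutamine 2 mM, Garamycin 50 μg/mL), 50% O2/45% N2/5% CO2, rocked at 36 °C. Retinoid-free for 3 days, then retinoid in DMSO (0.1% final) for 7 days. Fixed in formalin; squamous metaplasia graded mild 2-10%, marked 10-40%, severe >40%.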

[8] = test system: Cricetinae gen. sp.; assay: Cultures with severe degree of squamous metaplasia at a conc of 10e-8 M; assay type: functional, Cricetulus griseus; in short: as §1
[9] = test system: Cricetinae gen. sp.; assay: Cultures with severe degree of squamous metaplasia at a conc of 10e-11 M; assay type: functional, Cricetulus griseus; in short: as §1
[10] = test system: Cricetinae gen. sp.; assay: Cultures with no evidence of squamous metaplasia at a conc of 10e-8 M; assay type: functional, Cricetulus griseus; in short: as §1
[11] = test system: Cricetinae gen. sp.; assay: Cultures with mild degree of squamous metaplasia at a conc of 10e-10 M; assay type: functional, Cricetulus griseus; in short: as §1
[12] = test system: Cricetinae gen. sp.; assay: Cultures with minimal degree of squamous metaplasia at a conc of 10e-11 M; assay type: functional, Cricetulus griseus; in short: as §1
[13] = test system: Cricetinae gen. sp.; assay: Cultures with no evidence of squamous metaplasia at a conc of 10e-9 M; assay type: functional, Cricetulus griseus; in short: as §1
[14] = test system: Cricetinae gen. sp.; assay: Cultures with minimal degree of squamous metaplasia at a conc of 10e-9 M; assay type: functional, Cricetulus griseus; in short: as §1
[15] = test system: Cricetinae gen. sp.; assay: Cultures with severe degree of squamous metaplasia at a conc of 10e-10 M; assay type: functional, Cricetulus griseus; in short: as §1
[16] = test system: Cricetinae gen. sp.; assay: Cultures with marked degree of squamous metaplasia at a conc of 10e-8 M; assay type: functional, Cricetulus griseus; in short: as §1
[17] = test system: Cricetinae gen. sp.; assay: Cultures with mild degree of squamous metaplasia at a conc of 10e-9 M; assay type: functional, Cricetulus griseus; in short: as §1
[18] = test system: Cricetinae gen. sp.; assay: Cultures with marked degree of squamous metaplasia at a conc of 10e-10 M; assay type: functional, Cricetulus griseus; in short: as §1
[19] = test system: Cricetinae gen. sp.; assay: Cultures with no evidence of squamous metaplasia at a conc of 10e-11 M; assay type: functional, Cricetulus griseus; in short: as §1
[20] = test system: Cricetinae gen. sp.; assay: Cultures with mild degree of squamous metaplasia at a conc of 10e-8 M; assay type: functional, Cricetulus griseus; in short: as §1
[21] = test system: Cricetinae gen. sp.; assay: Cultures with marked degree of squamous metaplasia at a conc of 10e-11 M; assay type: functional; in short: as §1
[22] = test system: Cricetinae gen. sp.; assay: Reversal of keratinization in vitamin A deficient hamster trachea culture; assay type: functional, Cricetulus griseus; conditions: read-out: ED50 (the source's name); in short: as §2

Compound | Culture [1] [%] | Culture [3] [%] | Culture [4] [%] | Culture [5] [%] | Culture [6] [%] | EC50 [7] [nM] | Culture [8] [%] | Culture [10] [%] | Culture [11] [%] | Culture [13] [%] | Culture [14] [%] | Culture [15] [%] | Culture [16] [%] | Culture [17] [%] | Culture [18] [%] | Culture [20] [%] | also measured
CC1=C(/C=C/C(C)=C/C=C/C(C)=C\C(=O)NC(Cc2ccccc2)C(=O)O)C(C)(C)CCC1 (stereo not drawn) | 7 | 29 | 0 | 20 | 0 | 0.6 | 7 | 60 | 21 | 53 | 0 | 14 | 20 | 20 | 36 | 13 | Culture [2]: 14%; Culture [9]: 14%; Culture [12]: 0%; Culture [19]: 29%; Culture [21]: 43%
CC1=C(/C=C/C(C)=C/C=C/C(C)=C/C(=O)NC(CCC(=O)O)C(=O)O)C(C)(C)CCC1 (stereo not drawn) | 0 | 14 | 0 | 25 | 14 | > 10 | 0 | 38 | 29 | 25 | 0 | 0 | 50 | 50 | 43 | 12 | 
CC1=C(/C=C/C(C)=C/C=C/C(C)=C\C(=O)Nc2ccc(O)cc2)C(C)(C)CCC1 |  |  |  |  |  |  |  |  |  |  |  |  |  |  |  |  | EC50 [22]: > 1 nM
